Variants at the floor of the assay were thinned out.
B1: tRNA (parent)
chain: GUUCCGUUGGCGUAAUGGUAACGCGUCUCCCUCCUAAGGAGAAGACUGCGGGUUCGAGUCCCGUACGGAACG

Variants of: B1
Assay: yeast fitness relative to wild type (ratio to wild type); higher = fitter; tRNA-Arg(CCU), competitive growth, 37 C, YPD
Method in brief: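 Variants of the tRNA-Arg(CCU) gene were chemically synthesised with a 3% per-site mutation rate across 69 sites and placed at the native genomic locus in Saccharomyces cerevisiae. Six parallel replicates of the pooled strains were competed in YPD at 37°C for 24 hours, and gene amplicons from the start and end populations were read by 100-nucleotide paired-end sequencing. Darwinian fitness relative to wild type was derived from changes in genotype frequencies. Genotypes required ≥ 100 starting reads, and estimates < 0.5 were set to 0.5.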

| Variant | yeast fitness |
| --- | --- |
| GUUCCGUUGGCGUAAUGGUAAGGCGUCUCCCUCGAUAGGAGAAGACUGCGGGUUUGAGUCCCGUACGGAACG [C22G C34G U35A A36U C55U] | ≤ 0.5 |
| GUUCCGUUGGCGUAAUGGUAAGGCGUCUCCCUCCUAAGGAGAAGACUGGGGGUUCGAGUCCCGGGCGGAUCG [C22G C49G U64G A65G A70U] | ≤ 0.5 |
| GUUCCGUUGGCGUAAUGGUAAGGCGUCUGCCUUCUAAGGAGAAGACUGCGGGUUCGAGUCCCGUACGGAACG [C22G C29G C33U] | ≤ 0.5 |
| GUUCCGUUGGCGUAAUGGUAAGGCGUCUCCCUCCUAAGGAGAAGAAUACGGGUUCGUGUACCGUACGGAACG [C22G C46A G48A A57U C60A] | 0.576 |
| GUUCCGUUGGCGUAAUGGUAAGGCGUCUCUCUCCUAGGGAGAUGACUGCGGGUUCGAGUCCCGUACGUAACG [C22G C30U A37G A43U G68U] | ≤ 0.5 |
| GUUCCGUUGGCGUAAUGGUAAGGCGUCUCCCUCAUAAGGAGAAGACUGCGGGUUCGAGUCCCGUAAGGAACG [C22G C34A C66A] | 0.703 |
| GUUCCGUUGGCGUAAUGGUAAGGCGUCUCCCUCGUAAGGAGAAGACUGCGGGUUCGAGUCGCGUACGGAACG [C22G C34G C61G] | ≤ 0.5 |
| GUUCCGUUGGCGUAAUGGUAAGGCGUCUCCGUCCUAAGGAGAAGACUGCGGGUACGAGUCGCGUACGGCACG [C22G C31G U54A C61G A69C] | ≤ 0.5 |
| GUUCCGUUGGCGUAAUGGUAAGGCGUCUCGCUCCUAAGGAGAAGACUGCAGGUUCGUGUCCCGUACGGAGCG [C22G C30G G50A A57U A70G] | ≤ 0.5 |
| GUUCCGUUGGCGUAAUGGUAAGGCGUCUGCCUCCUAAGGAGAAGAUUGCGGGUUCGAGUCCCGUACGGAACG [C22G C29G C46U] | 0.568 |
| GUUCCGUUGGCGUAAUGGUAAGGCGUCUCCUUCCUAAGGAGAAGACUGUGGGUUCGAGUCCCGUACGGAACG [C22G C31U C49U] | 0.989 |
| GUUCCGUUGGCGUAAUGGUAAGGCGUCUGCCUCCUAAGGAGAAGACUGCGGGUUCGAGUCCUGUACGGAACG [C22G C29G C62U] | ≤ 0.5 |
| GUUCCGUUGGCGUAAUGGUAAGGCGUCUCCCUUCUAAGGAGAAGACUGCGGGUUCGAGUCCCGUACGGAACG [C22G C33U] | 0.713 |
| GUUCCGUUGGCGUAAUGGUAAGGCGUCUCGCUCCUAAGGAGAAGACUGCGGGUUCGAGUCCCGUACGGAUCG [C22G C30G A70U] | 0.601 |
| GUUCCGUUGGCGUAAUGGUAAGGCGUCUCCAUCCUAAGGAGAAGACUGGGGGUUCGAGUCCCCUACGGUACG [C22G C31A C49G G63C A69U] | 0.603 |
| GUUCCGUUGGCGUAAUGGUAAGGCGUCUCCCUCGUAAGGAGAAGACUGCGGGUUCGAGUCGCGUACGGGACG [C22G C34G C61G A69G] | ≤ 0.5 |
| GUUCCGUUGGCGUAAUGGUAAGGCGUCUCCCUCUUAAGGAGAAGACUGCGGGUUCGAGUUCUGUACGGACCG [C22G C34U C60U C62U A70C] | ≤ 0.5 |
| GUUCCGUUGGCGUAAUGGUAAGGCGUCUCCCUCGUAAGGAGAUGACUGAGGGUUCGAGUCCCGUACGGAACG [C22G C34G A43U C49A] | ≤ 0.5 |
| GUUCCGUUGGCGUAAUGGUAAGGCGUCUCCUUCCUAAGAAGAAGACUGCGGGUUCGAGUCCCGUACGGAACG [C22G C31U G39A] | 0.636 |

| Variant | yeast fitness |
| --- | --- |
| GUUCCGUUGGCGUAAUGGUAAGGCGUCUCCCUCCUAAGGAGAAGACUGCGGGUUCGAGUCACGUACGGUACG [C22G C61A A69U] | 0.573 |
| GUUCCGUUGGCGUAAUGGUAAGGCGUCUCGCUCCUAAGGAGAAGACUGCAGGUUCGUGUCCCGUACGGAACG [C22G C30G G50A A57U] | ≤ 0.5 |
| GUUCCGUUGGCGUAAUGGUAAGGCGUCUCCCUCCUAAGGAGAAGACUGUGGGUUCGCGUCCCGUACGGAACG [C22G C49U A57C] | 0.594 |
| GUUCCGUUGGCGUAAUGGUAAGGCGUCUCCCUCCUAAGGAGAAGACUGCGGGUUAGAGUACCGUACGGAACG [C22G C55A C60A] | ≤ 0.5 |
| GUUCCGUUGGCGUAAUGGUAAGGCGUCUCCCUCCUAAGGAGAAGAGUGCGGGUUCGAGUCCCGUACGGAACG [C22G C46G] | 0.974 |
| GUUCCGUUGGCGUAAUGGUAAGGCGUCUCCCUCCUAAGGAGAAGAAUGCGGGUUCGAGUCCCGUACGGAACG [C22G C46A] | 1.03 |
| GUUCCGUUGGCGUAAUGGUAAGGCGUCUGCCUUCUAAGGAGGAGACUGCAGGUUCGAGUCCCGUAUGGAACG [C22G C29G C33U A42G G50A C66U] | ≤ 0.5 |
| GUUCCGUUGGCGUAAUGGUAAGACGUCUCCCUCCUAAGGAGAAGAUUGCGGGUUCGGGUCCCGUACGGAACG [C22G G23A C46U A57G] | ≤ 0.5 |
| GUUCCGUUGGCGUAAUGGUAAGGCGUCUCCCUCAUAAGGAGAAGACUGCGGGCUCGAGUCCCGUACGGAACG [C22G C34A U53C] | 0.543 |
| GUUCCGUUGGCGUAAUGGUAAGGCGUCUCCGUCCUAAGGAGAAGACUGCGGGAUCGAGUCCCGUACGGAACG [C22G C31G U53A] | ≤ 0.5 |
| GUUCCGUUGGCGUAAUGGUAAGCCGUCUCCCUCCUAAGGAGAAGACUGCGGGUUCGAGUCCCGUACGGAACG [C22G G23C] | 0.779 |
| GUUCCGUUGGCGUAAUGGUAAGGCGUCUCCGUCCUAAGGAGAAGACUGCGGGUGCGAGUCCCGUACGGAACG [C22G C31G U54G] | 0.595 |
| GUUCCGUUGGCGUAAUGGUAAGGCGUCUCGCUCCUAAGGAGAAGACUGCGGGUUCGAGUCCCGUACGAAACG [C22G C30G G68A] | ≤ 0.5 |
| GUUCCGUUGGCGUAAUGGUAAGGCGUCUCCCUCCUAAGGAGAAGAAUGUGGGUUCGAGUCCCGUACGAAACG [C22G C46A C49U G68A] | ≤ 0.5 |
| GUUCCGUUGGCGUAAUGGUAAGGCGUCUGCCUCCUAAGGAGAAGAUUGCGGGUUCGAGUCCCGUAUGGAACG [C22G C29G C46U C66U] | ≤ 0.5 |
| GUUCCGUUGGCGUAAUGGUAAGGCGUCUCCCUCCUAAGGAGAAGACUGCGGGUUCGAGUCCUGUACGCAACG [C22G C62U G68C] | ≤ 0.5 |
| GUUCCGUUGGCGUAAUGGUAAGGCGUCUGCCUCCUAAGGAGAAGACUGCGGGUUCGAGUCCCAUACGGAACG [C22G C29G G63A] | ≤ 0.5 |
| GUUCCGUUGGCGUAAUGGUAAGGCGUCUGCCUCCUAAGGAGAACACUGCGGGUUCAGGUCCCGUACGGAACG [C22G C29G G44C G56A A57G] | 0.515 |

Reference: the RNAGym collection of RNA variant scans (doi:10.1126/science.aae0568)
